Laboratory results as given in ChEMBL document CHEMBL4392872, “Phomanolides C-F from a Phoma sp.: Meroterpenoids Generated via Hetero-Diels-Alder Reactions” (J Nat Prod, 2019).
Activity calls are given as the source filed them. The calls are words filed in the database; no cut-off is given here.

Tests used:
Type in all cases: functional, cell-based
SH-SY5Y [1] = test: Cytotoxicity against human SH-SY5Y cells measured after 48 hrs by MTS assay
Summary of the method: (§1)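 Cells seeded at 1.0 × 10^4 per well and allowed to attach overnight. Medium then replaced with medium holding the test compound, positive control cisplatin, or 0.1% DMSO vehicle. Incubated 48 h at 37 °C, 5% CO2. MTS added and incubated 90 min at 37 °C in the dark, then OD read at 490 nm. Triplicate wells per concentration; each test run three times.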

HeLa [2] = test: Cytotoxicity against human HeLa cells measured after 48 hrs by MTS assay; summary of the method: as §1
SH-SY5Y [3] = test: Cytotoxicity against human SH-SY5Y cells at 50 uM measured after 48 hrs by MTS assay
U-251 [4] = test: Cytotoxicity against human U251 cells at 50 uM measured after 48 hrs by MTS assay
H4 [5] = test: Cytotoxicity against human H4 cells at 50 uM measured after 48 hrs by MTS assay
HeLa [6] = test: Cytotoxicity against human HeLa cells at 50 uM measured after 48 hrs by MTS assay
MCF7 [7] = test: Cytotoxicity against human MCF7 cells at 50 uM measured after 48 hrs by MTS assay
H4 [8] = test: Cytotoxicity against human H4 cells measured after 48 hrs by MTS assay; details: H4, 48 h; summary of the method: as §1
MCF7 [9] = test: Cytotoxicity against human MCF7 cells measured after 48 hrs by MTS assay; details: MCF7, 48 h; summary of the method: as §1
U-251 [10] = test: Cytotoxicity against human U251 cells measured after 48 hrs by MTS assay; details: U-251, 48 h; summary of the method: as §1

Structure (SMILES) | IC50 (SH-SY5Y [1]) | IC50 (HeLa [2]) | Activity (SH-SY5Y [3]) | Activity (U-251 [4]) | Activity (H4 [5]) | Activity (HeLa [6]) | Activity (MCF7 [7]) | IC50 (H4 [8]) | IC50 (MCF7 [9]) | IC50 (U-251 [10])
Cc1cc(O)cc2c1C[C@H]1CC(C)(C)/C=C/C[C@]3(C)OC4=CC(=O)O[C@]5(C)CC(=O)O[C@]45C[C@H]3C[C@H](O)[C@@]1(C)O2 | 83.5 µM | 50 µM |  |  |  |  |  |  |  | 
CC1=CC(=O)O[C@@]23CC(=O)O[C@@]12C[C@H]1C[C@H](O)/C(C)=C\CC(C)(C)/C=C/C[C@]1(C)O3 |  |  | inactive | inactive | inactive | inactive | inactive |  |  | 
CC1=CC(=O)O[C@@]23CC(=O)O[C@@]12C[C@H]1C[C@H](O)[C@@]2(C)Oc4cc(O)c(=O)cc(C)c4C[C@H]2CC(C)(C)/C=C/C[C@]1(C)O3 | 132 µM |  |  |  |  |  |  | 44.6 µM | 68.4 µM | 38.8 µM
CC1=CC(=O)O[C@@]23CC(=O)O[C@@]12C[C@H]1C[C@H](O)[C@@]2(C)Oc4cc(O)cc(C)c4C[C@H]2CC(C)(C)/C=C/C[C@]1(C)O3 |  |  | inactive | inactive | inactive | inactive | inactive |  |  | 
